Assay results: ChEMBL document CHEMBL1153380, “Discovery of potent and orally active 3-alkoxy-5-phenoxy-N-thiazolyl benzamides as novel allosteric glucokinase activators” (Bioorg Med Chem, 2009)
The source made the active and inactive calls. The calls are words filed in the database; no cut-off is given here.

Columns and labels:
[1] = target: T1, Hexokinase-4 (Homo sapiens, UniProt P35557); experiment: Activation of flag-tagged human recombinant liver glucokinase expressed in Escherichia coli by glucose-6-phosphate dehydrogenase coupled continuous spectrophotometric assay in presence of 2.5 mM glucose
T1 sequence (P35557 whole entry): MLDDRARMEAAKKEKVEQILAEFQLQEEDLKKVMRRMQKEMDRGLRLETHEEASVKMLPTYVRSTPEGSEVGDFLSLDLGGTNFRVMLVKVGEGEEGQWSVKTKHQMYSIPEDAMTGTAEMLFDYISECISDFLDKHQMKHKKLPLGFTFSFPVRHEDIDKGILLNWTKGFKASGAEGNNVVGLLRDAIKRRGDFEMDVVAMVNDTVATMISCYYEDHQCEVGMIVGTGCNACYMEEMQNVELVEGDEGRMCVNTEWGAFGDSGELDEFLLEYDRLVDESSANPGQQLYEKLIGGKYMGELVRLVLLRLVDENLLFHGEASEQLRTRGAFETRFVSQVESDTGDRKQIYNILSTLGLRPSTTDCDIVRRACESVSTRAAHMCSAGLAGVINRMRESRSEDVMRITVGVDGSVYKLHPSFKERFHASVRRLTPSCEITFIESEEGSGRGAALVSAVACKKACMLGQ

[2] = target: T1, Hexokinase-4; experiment: Activation of flag-tagged human recombinant liver glucokinase expressed in Escherichia coli by glucose-6-phosphate dehydrogenase coupled continuous spectrophotometric assay in presence of 10 mM glucose
[3] = Volume of distribution at steady state in Sprague-Dawley rat at 1 mg/kg, iv; type: ADME, organism-based; parameters: dose 1 mg/kg, route intravenous; settings: in vivo, read-out: Vdss
[4] = tested on: Mus musculus; experiment: Glucose lowering effect in normal-fed ICR mouse assessed as decrease in plasma glucose AUC level at 30 mg/kg, po; type: functional, organism-based; parameters: dose 30 mg/kg
Procedure, shortened: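 Mice given a single oral dose in 0.5% methylcellulose vehicle. Blood glucose measured just before dosing and at 0.5, 1, 1.5, 2, 3 and 4 h after dosing.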

[5] = Oral bioavailability in Sprague-Dawley rat at 3 mg/kg; type: ADME, organism-based; settings: in vivo
[6] = Half life in Sprague-Dawley rat at 1 mg/kg, iv; type: ADME, organism-based; parameters: dose 1 mg/kg, route intravenous; settings: in vivo
[7] = Tmax in Sprague-Dawley rat at 3 mg/kg, po; type: ADME, organism-based; parameters: dose 3 mg/kg, route oral; settings: in vivo
[8] = Cmax in Sprague-Dawley rat at 3 mg/kg, po; type: ADME, organism-based; parameters: dose 3 mg/kg, route oral; settings: in vivo
[9] = Total clearance in Sprague-Dawley rat at 1 mg/kg, iv; type: ADME, organism-based; parameters: dose 1 mg/kg, route intravenous; settings: in vivo
[10] = tested on: Rattus norvegicus; experiment: Glucose lowering effect in overnight-fasted po dosed Wistar rat assessed as decrease in glucose AUC level administered 30 mins before oral glucose challenge by OGTT; type: functional, organism-based
Procedure, shortened: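 Rats dosed orally in 0.5% methylcellulose vehicle, then given an oral glucose challenge (2 g/kg) 30 min later. Plasma glucose measured just before and after the challenge. Glucose AUC used as read-out.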

[11] = AUC (0 to infinity) in Sprague-Dawley rat at 3 mg/kg, po; type: ADME, organism-based; parameters: time infinity, dose 3 mg/kg, route oral; settings: plasma
[12] = AUC (0 to infinity) in Sprague-Dawley rat at 1 mg/kg, iv; type: ADME, organism-based; parameters: time infinity, dose 1 mg/kg, route intravenous; settings: plasma

Row | Structure (SMILES) | EC50 [1] | EC50 [2] | other results
1 | Cc1csc(NC(=O)c2cc(Oc3cccc(S(C)(=O)=O)c3)cc(OC(C)C)c2)n1 | 1100 nM | 90 nM | –
2 | Cc1csc(NC(=O)c2cc(Oc3ccc(S(C)(=O)=O)cc3)cc(OC(C)C)c2)n1 | 330 nM | 130 nM | Vd [3]: 0.4 L/kg; Activity [4]: Active; bioavailability [5]: 40%; half-life [6]: 1.1 h; Tmax [7]: 1 h; Cmax [8]: 2900 nM; clearance [9]: 4.1 mL/min/kg; Activity [10]: Dose-dependent effect; AUC(0-inf) [11]: 12 µM·h; AUC(0-inf) [12]: 9.7 µM·h
3 | Cc1csc(NC(=O)c2cccc(Oc3cccc(S(C)(=O)=O)c3)c2)n1 | 18000 nM | 1100 nM | –
4 | Cc1csc(NC(=O)c2cc(Oc3ccccc3)cc(Oc3cccc(S(C)(=O)=O)c3)c2)n1 | 1100 nM | 940 nM | –
5 | Cc1csc(NC(=O)c2cc(Oc3ccccc3S(C)(=O)=O)ccc2OC(C)C)n1 | > 30000 nM | > 30000 nM | –
6 | Cc1csc(NC(=O)c2cc(Oc3ccccc3)cc(Oc3ccccc3S(C)(=O)=O)c2)n1 | 1100 nM | 610 nM | –
7 | Cc1ccc(Oc2cccc(C(=O)Nc3nc(C)cs3)c2)cc1 | 5900 nM | 6400 nM | –
8 | CCOc1cc(Oc2ccccc2S(C)(=O)=O)cc(C(=O)Nc2nc(C)cs2)c1 | 2400 nM | 2100 nM | –
9 | Cc1csc(NC(=O)c2cc(Oc3ccccc3S(C)(=O)=O)cc(OC(C)C)c2)n1 | 2100 nM | 440 nM | –
10 | COc1cc(Oc2ccccc2S(C)(=O)=O)cc(C(=O)Nc2nc(C)cs2)c1 | 11000 nM | 1900 nM | –
11 | Cc1csc(NC(=O)c2cc(Oc3ccccc3S(C)(=O)=O)ccc2Oc2ccccc2)n1 | > 30000 nM | > 30000 nM | –
12 | Cc1cccc(Oc2cccc(C(=O)Nc3nc(C)cs3)c2)c1 | 8200 nM | 2300 nM | –
13 | Cc1csc(NC(=O)c2cccc(Oc3ccc(S(C)(=O)=O)cc3)c2)n1 | 29000 nM | 3400 nM | –
14 | Cc1csc(NC(=O)c2cc(Oc3ccccc3)cc(Oc3ccc(S(C)(=O)=O)cc3)c2)n1 | 420 nM | 350 nM | –

The next lines start with results.

Row | EC50 [1] | EC50 [2] | Structure (SMILES) | other results
15 | 19000 nM | 800 nM | Cc1csc(NC(=O)c2cccc(Oc3ccccc3)c2)n1 | –
16 | 6300 nM | 2200 nM | Cc1csc(NC(=O)c2cccc(Oc3cccc(F)c3)c2)n1 | –
17 | 5400 nM | 1900 nM | CCOc1ccccc1Oc1cccc(C(=O)Nc2nc(C)cs2)c1 | –
18 | 2400 nM | 450 nM | Cc1csc(NC(=O)c2cccc(Oc3ccccc3F)c2)n1 | –
19 | 3200 nM | 820 nM | Cc1csc(NC(=O)c2cccc(Oc3ccccc3C)c2)n1 | –
20 | 2200 nM | 490 nM | COc1ccccc1Oc1cccc(C(=O)Nc2nc(C)cs2)c1 | –
21 | 5500 nM | 1100 nM | Cc1csc(NC(=O)c2cccc(Oc3ccccc3S(C)(=O)=O)c2)n1 | –
22 | 21000 nM | 4200 nM | Cc1csc(NC(=O)c2cccc(Oc3ccc(F)cc3)c2)n1 | –
